Assay [1] deals with Rattus norvegicus. Put plainly: Antiinflammatory activity in rat assessed as inhibition of carrageenan-induced paw oedema at 50 mg/kg after 2 hrs by plethysmography relative to control. It is filed as functional. An outline of the steps:
(§1)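 0.1 ml of 1% carrageenan was injected subplantar into the right hind paw. Paw volume was measured plethysmographically immediately and at 1, 2, 3 and 4 h; oedema is the volume difference. Test compounds were dosed at 50 mg/kg b.w., with diclofenac sodium 50 mg/kg as reference. Percent inhibition was calculated against the saline control group. N = 5, mean ± SEM, ANOVA.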

In assay [2] the test system is Rattus norvegicus. As to the kind of experiment: Antiinflammatory activity in rat assessed as inhibition of carrageenan-induced paw oedema at 50 mg/kg after 3 hrs by plethysmography relative to control. It is filed as functional. An outline of the steps: as §1
On the technique in general: In the carrageenan paw model, swelling and tenderness develop within hours.

In assay [3] the test system is Rattus norvegicus. Put plainly: Antiinflammatory activity in rat assessed as inhibition of carrageenan-induced paw oedema at 50 mg/kg after 4 hrs by plethysmography relative to controlchallenge by plethysmography. The format is functional. An outline of the steps: as §1
For assay [4], the system named is Mus musculus. As to the kind of experiment: Analgesic activity in Swiss albino mouse assessed as inhibition of acetic acid-induced writhing at 50 mg/kg, po administered 30 mins prior acetic acid-induction measured after 1 to 2 hrs by tail immersion method. Further details: dose 50 mg/kg. The format is functional, organism-based.
Assay [5] concerns Mus musculus. As to the kind of experiment: Analgesic activity in Swiss albino mouse assessed as protection against acetic acid-induced wriths at 50 mg/kg, po administered 30 mins prior acetic acid challenge measured for 10 mins. It is filed as functional. An outline of the steps:
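Adult Swiss albino mice (20-25 g) were used, with N = 5 per group. Wriths were counted for 10 min, starting 5 min after acetic acid injection, on day 1 as each mouse's control. Next day, 50 mg/kg was given orally 30 min before acetic acid. Diclofenac sodium was the standard. Protection = […] × 100 from group means. Analysis: mean ± SEM, one-way ANOVA, Tukey-Kramer.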

Assay [6] relates to Rattus norvegicus. Put plainly: Antiinflammatory activity in rat assessed as inhibition of carrageenan-induced paw oedema at 50 mg/kg after 1 hr by plethysmography relative to control. The format is functional. An outline of the steps: as §1
For assay [7], the system named is Mus musculus. As to the kind of experiment: Analgesic activity in Swiss albino mouse assessed as inhibition of acetic acid-induced writhing at 50 mg/kg, po administered 30 mins prior acetic acid-induction measured after 1 hr by tail immersion method. It is filed as functional, organism-based. Details: dose 50 mg/kg.
The test system of assay [8] is Mus musculus. As to the kind of experiment: Analgesic activity in Swiss albino mouse assessed as inhibition of acetic acid-induced writhing at 50 mg/kg, po administered 30 mins prior acetic acid-induction measured after 2 hrs by tail immersion method. The format is functional, organism-based. Details: dose 50 mg/kg. For orientation: An intraperitoneal irritant provokes the stretching counted in writhing tests.

In ChEMBL document CHEMBL1949650, “Design, synthesis, computational and biological evaluation of some new hydrazino derivatives of DHA and pyranopyrazoles” (2012) one finds inhibition in vivo and Activity data, which are given here for 17 compounds.

Activity calls are given as the source filed them. No cut-off for these calls is given here.

Take `Cc1cc2nn(-c3nc(-c4ccccc4)cs3)c(C)c2c(=O)o1`: the inhibition in vivo (in general, the share of the control response that was lost under treatment) at 50 mg/kg in the assay on Rattus norvegicus [1] was 59.5%; with Rattus norvegicus [2], 62.6%; with Rattus norvegicus [3], 52.9%; in the assay on Mus musculus [5], 70.2%; in the assay with Rattus norvegicus [6], 67.1%. In addition, in the assay with Mus musculus [4], the result was Active.
As for `CC(=O)c1c(NNc2ccc(C)cc2)cc(C)oc1=O`, the inhibition in vivo at 50 mg/kg was 53.4% with Rattus norvegicus [1]; 59.6% in the assay with Rattus norvegicus [2]; 50% with Rattus norvegicus [3]; 70.2% in the assay on Mus musculus [5]; 60.1% with Rattus norvegicus [6]. In the assay on Mus musculus [7], the outcome was Active.
As for `CC(=O)c1c(NNc2ccc(Cl)cc2)cc(C)oc1=O`, the inhibition in vivo at 50 mg/kg in the assay with Rattus norvegicus [1] stood at 57.3%; with Rattus norvegicus [2] it was 58.6%; in the assay on Rattus norvegicus [3], 28.4%; in the assay with Mus musculus [5], 75.1%; in the assay with Rattus norvegicus [6] it was 54.4%.
The like results for `CC(=O)c1c(NNc2ccc([N+](=O)[O-])cc2)cc(C)oc1=O` were, in that order, 55%, 45.5%, 44.1%, 47.3% and 53.2%.
Regarding `CC(=O)c1c(NNc2nc3ccccc3s2)cc(C)oc1=O`, the inhibition in vivo at 50 mg/kg in the assay with Rattus norvegicus [1] is 58.4%; in the assay on Rattus norvegicus [2], 54.5%; with Rattus norvegicus [3] it was 49%; with Mus musculus [5], 65.3%; in the assay on Rattus norvegicus [6], 64.6%. The result in the assay on Mus musculus [7] and with Mus musculus [4] was Active.
Turning to `CC(=O)c1c(NNc2nc(-c3ccccc3)cs2)cc(C)oc1=O`, the inhibition in vivo at 50 mg/kg amounted to 48.3% in the assay with Rattus norvegicus [1]; 45.5% with Rattus norvegicus [2]; 23.5% in the assay on Rattus norvegicus [3]; 51.4% in the assay with Mus musculus [5]; 51.9% in the assay on Rattus norvegicus [6]. Besides, the result in the assay on Mus musculus [8] was Active.
`CC(=O)c1c(NNc2cc(C)c3ccccc3n2)cc(C)oc1=O`: the inhibition in vivo at 50 mg/kg with Rattus norvegicus [1] was 55%; in the assay on Rattus norvegicus [2], 55.6%; in the assay with Rattus norvegicus [3] it was 51%; in the assay on Mus musculus [5] it was 75%; in the assay with Rattus norvegicus [6], 51.9%. The result with Mus musculus [7], in the assay on Mus musculus [8] and in the assay on Mus musculus [4] was Active.
`CC(=O)c1c(NNc2ccccc2)cc(C)oc1=O`: the inhibition in vivo at 50 mg/kg was 57.3% in the assay with Rattus norvegicus [1]; 55.6% with Rattus norvegicus [2]; 52% in the assay with Rattus norvegicus [3]; 49.8% in the assay on Mus musculus [5]; 59.5% in the assay on Rattus norvegicus [6]. In addition, the result in the assay on Mus musculus [7] was Active.
Regarding `Cc1cc2nn(-c3ccccc3)c(C)c2c(=O)o1`, the inhibition in vivo at 50 mg/kg in the assay with Rattus norvegicus [1] was found to be 55%; with Rattus norvegicus [2], 52.5%; with Rattus norvegicus [3] it was 43.1%; in the assay with Mus musculus [5], 50.2%; in the assay on Rattus norvegicus [6] it was 57%. Further, the outcome in the assay on Mus musculus [7] and in the assay on Mus musculus [4] was Active.
On to `CC(=O)c1c(NNc2nc(C)cc(C)n2)cc(C)oc1=O`, for which the inhibition in vivo at 50 mg/kg in the assay with Rattus norvegicus [1] was 61.8%; in the assay with Rattus norvegicus [2] it was 55.6%; with Rattus norvegicus [3], 42.2%; in the assay with Mus musculus [5] it was 64.9%; in the assay on Rattus norvegicus [6] it was 59.5%. In the assay with Mus musculus [7], the result was Active.
Consider `Cc1ccc(-n2nc3cc(C)oc(=O)c3c2C)cc1`, for which the inhibition in vivo at 50 mg/kg in the assay on Rattus norvegicus [1] turned out to be 58.4%; in the assay on Rattus norvegicus [2], 54%; in the assay with Rattus norvegicus [3], 41.7%; in the assay on Mus musculus [5], 69.4%; in the assay on Rattus norvegicus [6], 63.3%. Moreover, the result in the assay on Mus musculus [8] was Active.
As for `CC(=O)c1c(NNc2ccc(Br)cc2)cc(C)oc1=O`, the inhibition in vivo at 50 mg/kg amounted to 47.2% with Rattus norvegicus [1]; 40.4% with Rattus norvegicus [2]; 18.6% in the assay on Rattus norvegicus [3]; 53.1% in the assay on Mus musculus [5]; 46.8% with Rattus norvegicus [6].
Turning to `Cc1cc2nn(-c3ccc(Br)cc3)c(C)c2c(=O)o1`, the inhibition in vivo at 50 mg/kg is 50.6% with Rattus norvegicus [1]; 49.5% with Rattus norvegicus [2]; 38.2% in the assay with Rattus norvegicus [3]; 44.9% in the assay with Mus musculus [5]; 59.5% in the assay on Rattus norvegicus [6]. In the assay on Mus musculus [4], the outcome was Active.
As to `COc1ccc(-n2nc3cc(C)oc(=O)c3c2C)cc1`, the inhibition in vivo at 50 mg/kg with Rattus norvegicus [1] worked out at 53.9%; in the assay with Rattus norvegicus [2], 57.6%; in the assay with Rattus norvegicus [3] it was 42.2%; in the assay on Mus musculus [5], 75.9%; with Rattus norvegicus [6], 64.6%.
The like results for `COc1ccc(NNc2cc(C)oc(=O)c2C(C)=O)cc1` were, in that order, 49.4%, 44.4%, 24.5%, 59.2% and 50%.
The like results for `O=C(O)Cc1ccccc1Nc1c(Cl)cccc1Cl` [DICLOFENAC SODIUM] were, in that order, 67.4%, 69.7%, 66.7%, 77.5% and 70.9%.
The like results for `Cc1cc2nn(-c3ccc(Cl)cc3)c(C)c2c(=O)o1` were, in that order, 59.5%, 56.6%, 38.2%, 65.3% and 58.2%.
